Drawing on ChEMBL document CHEMBL4616679, “Fragment Screening Hit Draws Attention to a Novel Transient Pocket Adjacent to the Recognition Site of the tRNA-Modifying Enzyme TGT” (J Med Chem, 2020), this text covers Ki for 13 compounds.

This assay in a line: Inhibition of Zymomonas mobilis tRNA-guanine transglycosylase expressed in Escherichia coli cells BL21-CodonPlus (DE3)-RIPL in presence of and tRNATyr [-3H]-guanine incubated for 60 mins by liquid scintillation counting based radioactive assay. The gist of the method:
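Z. mobilis TGT (Strep-tag II removed by thrombin) at 9–150 nM, chosen by expected affinity; tRNA^Tyr held at 1.5 µM with saturating [8-³H]-guanine at 10 µM in 100 mM HEPES pH 7.3, 20 mM MgCl₂, 0.037% (v/v) Tween 20. Four 15 µL aliquots taken at 60 min intervals; guanine incorporation into tRNA read by liquid scintillation counting; Ki from reduction of incorporation rate.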

The structures appear in SMILES notation. pKi: −log10 of the molar value.

`Nc1nc2cc3[nH]c(NCCN4CCOCC4)nc3cc2c(=O)[nH]1`: the pKi (as a rule, the Ki on a negative log10 scale, so that one unit is a factor of ten) is 8.22.
In the case of `CNc1nc2cc3c(=O)[nH]c(N)nc3cc2[nH]1`, the pKi is 7.24.
On to `CNc1nc2cc3c(=O)[nH]cnc3cc2[nH]1`, for which the pKi was 5.15.
Take `NC(=O)c1ccc2nc(NCCN3CCOCC3)[nH]c2c1`: the pKi is 3.26.
As to `CNC(=O)c1ccc2nc(NCCN3CCOCC3)[nH]c2c1`, the pKi is 3.58.
Consider `N=C(N)Nc1ccc2[nH]c(NCCN3CCOCC3)nc2c1`, for which the pKi is 4.24.
Take `CNc1nc2ccc(C(=O)NN)cc2[nH]1`: the pKi is 3.55.
The result for `CNc1nc2ccc(C(N)=O)cc2[nH]1` reads 3.52; that for `NNC(=O)c1ccc2nc(NCCN3CCOCC3)[nH]c2c1`, 3.55.
Turning to `CNC(=O)c1ccc2nc(NC)[nH]c2c1`, the pKi is 3.57.
Consider `CNc1nc2cc3c(cc2[nH]1)CNC(N)=N3`, for which the negative-log Ki (pKi) is 4.77.
As for `CNc1nc2cc(NC(=N)N)ccc2[nH]1`, the pKi was 4.72.
The result for `CC#CC1NC(N)=Nc2cc3nc(NC)[nH]c3cc21` (racemic) reads 4.32.
